Assay results collected from several papers.
Compare with care: the assays were run in different laboratories.
Target: Rhodopsin kinase GRK7 (GRK7, Homo sapiens, UniProt Q8WTQ7)
One construct used (Q8WTQ7 1-553): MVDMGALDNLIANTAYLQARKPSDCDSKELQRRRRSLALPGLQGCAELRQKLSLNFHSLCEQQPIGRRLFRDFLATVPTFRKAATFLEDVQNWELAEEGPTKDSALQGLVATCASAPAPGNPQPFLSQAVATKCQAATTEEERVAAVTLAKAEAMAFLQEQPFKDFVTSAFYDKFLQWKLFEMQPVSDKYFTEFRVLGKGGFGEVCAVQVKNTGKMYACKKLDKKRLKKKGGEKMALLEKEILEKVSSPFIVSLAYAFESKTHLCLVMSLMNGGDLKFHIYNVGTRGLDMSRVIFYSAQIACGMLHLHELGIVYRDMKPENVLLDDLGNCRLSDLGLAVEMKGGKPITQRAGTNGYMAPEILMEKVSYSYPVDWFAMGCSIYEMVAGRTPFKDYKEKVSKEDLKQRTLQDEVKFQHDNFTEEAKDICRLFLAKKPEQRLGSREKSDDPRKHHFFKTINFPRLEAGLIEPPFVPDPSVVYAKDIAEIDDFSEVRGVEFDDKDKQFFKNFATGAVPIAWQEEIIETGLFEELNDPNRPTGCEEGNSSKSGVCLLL

Structure (SMILES) | observed | action | technique | concentration | quantity | result
CC(C)(C)c1cc(C=C(C#N)C#N)cc(Br)c1O | enzyme activity | inhibitor |  | 0.5 µM | remaining activity | 107%
Cn1cc(-c2cccc(N3CCc4c(sc5c4CC(C)(C)C5)C3=O)c2CO)cc(Nc2ccncn2)c1=O | enzyme activity | inhibitor |  | 1 µM | inhibition | 3%
Cn1cncc1[C@@](O)(COc1ccc(C#N)cc1-c1ccc(OC(F)(F)F)cc1)c1ccc(C#N)cc1 | cell-free assay |  | competition with immobilised ligand | 1 µM | remaining binding | 81%
Nc1ncc(-c2nc(N3CCOCC3)nc(N3CCOCC3)n2)c(C(F)F)n1 | binding |  | competition with immobilised ligand | 10 µM | remaining binding | 67%
O=c1[nH]c2ccccc2n1C1CCN(Cc2ccc(-c3[nH]c4cc5ncnc5cc4nc3-c3ccccc3)cc2)CC1 | cell-free assay |  |  | 0.5 µM | remaining signal | 98.5%
N#CC1(c2ccccn2)CCN(Cc2cc(C(=O)O)c(=O)n3ccccc23)CC1 | cell-free assay |  | competition with immobilised ligand | 1 µM | remaining binding | 77%
Cn1cc(-c2cc(F)cc(N3CCn4c(cc5c4CCCC5)C3=O)c2CO)cc(Nc2ccc(N3CCN(C4COC4)CC3)cn2)c1=O | enzyme activity | inhibitor |  | 0.1 µM | inhibition | 2%
COc1ncccc1-c1cnn2ccc(N3CCN(C(=O)OC(C)C)CC3)nc12 | binding |  | competition with immobilised ligand | 1 µM | remaining binding | 100%
